ChEMBL document CHEMBL4321796, “Proteolysis Targeting Chimeras for the Selective Degradation of Mcl-1/Bcl-2 Derived from Nonselective Target Binding Ligands” (J Med Chem, 2019)
The source made the active and inactive calls. No cut-off for these calls is given here.

Columns and labels:
[1] = target: Protein cereblon/E3 ubiquitin-protein ligase Mdm2 (Homo sapiens) (UniProt Q00987+Q96SW2); experiment: Induction of CRBN-mediated MDM2 degradation in human HeLa cells at 10 uM incubated for 12 hrs by Western blot analysis; type: cell-based
Sequence of Protein cereblon/E3 ubiquitin-protein ligase Mdm2 (Homo sapiens) (Q00987 whole entry, looked up): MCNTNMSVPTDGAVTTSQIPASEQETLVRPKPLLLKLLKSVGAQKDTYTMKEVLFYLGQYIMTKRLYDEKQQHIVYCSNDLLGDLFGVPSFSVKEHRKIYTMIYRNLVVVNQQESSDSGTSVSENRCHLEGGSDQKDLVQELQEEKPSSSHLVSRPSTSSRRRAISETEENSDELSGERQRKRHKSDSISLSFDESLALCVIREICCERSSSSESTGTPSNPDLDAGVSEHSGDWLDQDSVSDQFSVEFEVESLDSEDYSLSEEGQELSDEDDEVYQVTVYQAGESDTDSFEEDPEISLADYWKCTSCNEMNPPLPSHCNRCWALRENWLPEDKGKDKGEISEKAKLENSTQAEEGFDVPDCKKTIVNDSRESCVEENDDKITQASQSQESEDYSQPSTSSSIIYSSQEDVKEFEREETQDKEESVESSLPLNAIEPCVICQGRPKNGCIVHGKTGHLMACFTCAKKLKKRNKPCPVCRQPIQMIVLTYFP
Sequence of Protein cereblon/E3 ubiquitin-protein ligase Mdm2 (Homo sapiens) (Q96SW2 whole entry, looked up): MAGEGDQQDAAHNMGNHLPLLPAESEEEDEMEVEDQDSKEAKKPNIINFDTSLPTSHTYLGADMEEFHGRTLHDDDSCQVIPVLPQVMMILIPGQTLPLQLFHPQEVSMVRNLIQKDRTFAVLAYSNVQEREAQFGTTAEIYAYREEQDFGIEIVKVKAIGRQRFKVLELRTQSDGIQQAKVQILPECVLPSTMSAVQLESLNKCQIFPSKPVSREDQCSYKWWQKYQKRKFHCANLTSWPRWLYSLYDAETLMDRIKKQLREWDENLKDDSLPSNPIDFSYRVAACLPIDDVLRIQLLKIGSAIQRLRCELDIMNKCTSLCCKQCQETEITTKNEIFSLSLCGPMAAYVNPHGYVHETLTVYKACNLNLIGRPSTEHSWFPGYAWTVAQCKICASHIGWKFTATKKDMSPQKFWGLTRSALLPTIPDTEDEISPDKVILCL

[2] = target: Protein cereblon/Bcl-2-like protein 1 (Homo sapiens) (UniProt Q07817+Q96SW2); experiment: Induction of CRBN-mediated Bcl-xl degradation in human HeLa cells at 10 uM incubated for 12 hrs by Western blot analysis; type: cell-based
Sequence of Protein cereblon/Bcl-2-like protein 1 (Homo sapiens) (Q07817 whole entry, looked up, the tested form may be a part): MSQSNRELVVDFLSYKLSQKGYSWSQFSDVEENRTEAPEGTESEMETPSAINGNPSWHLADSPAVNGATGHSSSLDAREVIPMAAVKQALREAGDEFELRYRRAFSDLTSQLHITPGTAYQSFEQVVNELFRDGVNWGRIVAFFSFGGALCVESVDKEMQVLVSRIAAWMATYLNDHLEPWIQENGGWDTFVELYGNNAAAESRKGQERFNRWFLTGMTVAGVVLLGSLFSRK
Sequence of Protein cereblon/Bcl-2-like protein 1 (Homo sapiens) (Q96SW2 whole entry, looked up, the tested form may be a part): as the sequence (Q96SW2 whole entry, looked up) above

[3] = target: Induced myeloid leukemia cell differentiation protein Mcl-1 (Homo sapiens, UniProt Q07820); experiment: Inhibition of biotinylated Bim peptide (81 to 106 residues) binding to His-tagged human Mcl-1 expressed in Escherichia coli BL21 (DE3) cells preincubated for 1 hr followed by biotinylated Bim peptide addition measured after 2 hrs by ELISA
Sequence of Induced myeloid leukemia cell differentiation protein Mcl-1 (Q07820 whole entry, the tested form may be a part): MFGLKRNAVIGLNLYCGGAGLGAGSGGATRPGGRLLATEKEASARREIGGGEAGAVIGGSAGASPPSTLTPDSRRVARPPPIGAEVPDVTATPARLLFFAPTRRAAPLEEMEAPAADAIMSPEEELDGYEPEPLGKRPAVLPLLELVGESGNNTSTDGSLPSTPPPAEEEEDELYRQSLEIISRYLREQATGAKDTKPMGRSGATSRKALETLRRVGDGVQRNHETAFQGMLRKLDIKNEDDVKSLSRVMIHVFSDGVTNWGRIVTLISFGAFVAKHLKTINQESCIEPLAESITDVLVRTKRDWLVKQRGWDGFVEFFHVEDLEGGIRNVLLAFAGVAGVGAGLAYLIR
In short: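 Inhibitor serially diluted (100–0.1 µM) from 10 mM DMSO stock, preincubated 1 h with 200 nM His-tagged protein in PBS (final DMSO 4%), then added 2 h to streptavidin plates holding biotin-Bim (plated at 0.09 mg/mL). Incubations at 4 °C. Detection with HRP anti-His, TMB 30 min, H2SO4 stop, A450. IC50 averaged from three independent experiments, with SD.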

[4] = target: T1, Protein cereblon/Induced myeloid leukemia cell differentiation protein Mcl-1 (Homo sapiens, UniProt Q07820+Q96SW2); experiment: Induction of CRBN-mediated Mcl-1 degradation in human HeLa cells assessed as relative abundance at 10 uM after 12 hrs by Western blot analysis (reference value: 1); type: cell-based
Target sequence in this assay (Q07820 whole entry, looked up): as the sequence (Q07820 whole entry, the tested form may be a part) above
Target sequence in this assay (Q96SW2 whole entry, looked up): as the sequence (Q96SW2 whole entry, looked up) above

[5] = target: T1, Protein cereblon/Induced myeloid leukemia cell differentiation protein Mcl-1; experiment: Induction of CRBN-mediated Mcl-1 degradation in human HeLa cells assessed as relative abundance at 1 uM after 12 hrs by Western blot analysis (reference value: 1); type: cell-based
Target sequence in this assay (Q07820 whole entry, looked up): as the sequence (Q07820 whole entry, the tested form may be a part) above
Target sequence in this assay (Q96SW2 whole entry, looked up): as the sequence (Q96SW2 whole entry, looked up) above

[6] = target: T2, Protein cereblon/Apoptosis regulator Bcl-2 (Homo sapiens, UniProt P10415+Q96SW2); experiment: Induction of CRBN-mediated Bcl-2 degradation in human HeLa cells assessed as relative abundance at 10 uM after 12 hrs by Western blot analysis (reference value: 1); type: cell-based
T2 sequence (P10415 whole entry, looked up): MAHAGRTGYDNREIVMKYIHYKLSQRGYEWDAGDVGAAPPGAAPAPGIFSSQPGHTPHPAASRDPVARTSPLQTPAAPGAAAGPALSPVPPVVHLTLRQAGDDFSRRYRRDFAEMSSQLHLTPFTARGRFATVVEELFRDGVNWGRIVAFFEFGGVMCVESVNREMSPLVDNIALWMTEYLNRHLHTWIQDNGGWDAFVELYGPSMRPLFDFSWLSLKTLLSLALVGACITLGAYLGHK
T2 sequence (Q96SW2 whole entry, looked up): as the sequence (Q96SW2 whole entry, looked up) above

[7] = target: T1, Protein cereblon/Induced myeloid leukemia cell differentiation protein Mcl-1; experiment: Induction of CRBN-mediated Mcl-1 degradation in human HeLa cells after 12 hrs by Western blot analysis; type: cell-based
Target sequence in this assay (Q07820 whole entry, looked up): as the sequence (Q07820 whole entry, the tested form may be a part) above
Target sequence in this assay (Q96SW2 whole entry, looked up): as the sequence (Q96SW2 whole entry, looked up) above

[8] = target: T1, Protein cereblon/Induced myeloid leukemia cell differentiation protein Mcl-1; experiment: Induction of CRBN-mediated Mcl-1 degradation in human HeLa cells assessed as Mcl-1 level at 10 uM after 12 hrs by Western blot analysis relative to control; type: cell-based
Target sequence in this assay (Q07820 whole entry, looked up): as the sequence (Q07820 whole entry, the tested form may be a part) above
Target sequence in this assay (Q96SW2 whole entry, looked up): as the sequence (Q96SW2 whole entry, looked up) above

[9] = target: T2, Protein cereblon/Apoptosis regulator Bcl-2; experiment: Induction of CRBN-mediated Bcl-2 degradation in human HeLa cells assessed as relative abundance at 3 uM after 12 hrs by Western blot analysis (reference value: 1); type: cell-based
[10] = target: T2, Protein cereblon/Apoptosis regulator Bcl-2; experiment: Induction of CRBN-mediated Bcl-2 degradation in human HeLa cells assessed as relative abundance at 0.3 uM after 12 hrs by Western blot analysis (reference value: 1); type: cell-based
[11] = target: T1, Protein cereblon/Induced myeloid leukemia cell differentiation protein Mcl-1; experiment: Induction of CRBN-mediated Mcl-1 degradation in human HeLa cells assessed as relative abundance at 0.1 uM after 12 hrs by Western blot analysis (reference value: 1); type: cell-based
Target sequence in this assay (Q07820 whole entry, looked up): as the sequence (Q07820 whole entry, the tested form may be a part) above
Target sequence in this assay (Q96SW2 whole entry, looked up): as the sequence (Q96SW2 whole entry, looked up) above

[12] = target: T1, Protein cereblon/Induced myeloid leukemia cell differentiation protein Mcl-1; experiment: Induction of CRBN-mediated Mcl-1 degradation in human HeLa cells assessed as relative abundance at 3 uM after 12 hrs by Western blot analysis (reference value: 1); type: cell-based
Target sequence in this assay (Q07820 whole entry, looked up): as the sequence (Q07820 whole entry, the tested form may be a part) above
Target sequence in this assay (Q96SW2 whole entry, looked up): as the sequence (Q96SW2 whole entry, looked up) above

[13] = target: T1, Protein cereblon/Induced myeloid leukemia cell differentiation protein Mcl-1; experiment: Induction of CRBN-mediated Mcl-1 degradation in human HeLa cells assessed as relative abundance at 10 uM measured at 2 hrs by Western blot analysis (reference value: 1); type: cell-based
In short: (§1)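 HeLa cells in DMEM with 10% FBS, exposed to 10 µM compound over a 0–24 h time course. Mcl-1 and Bcl-2 detected by immunoblot (NP-40 lysis, BCA-equalized SDS-PAGE, PVDF, ECL) and quantified relative to DMSO control; mean ± s.d., n=3 independent samples.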

[14] = target: T1, Protein cereblon/Induced myeloid leukemia cell differentiation protein Mcl-1; experiment: Induction of CRBN-mediated Mcl-1 degradation in human HeLa cells assessed as relative abundance at 10 uM measured at 4 hrs by Western blot analysis (reference value: 1); type: cell-based; in short: as §1
[15] = target: T1, Protein cereblon/Induced myeloid leukemia cell differentiation protein Mcl-1; experiment: Induction of CRBN-mediated Mcl-1 degradation in human HeLa cells assessed as relative abundance at 10 uM measured at 8 hrs by Western blot analysis (reference value: 1); type: cell-based; in short: as §1
[16] = target: T1, Protein cereblon/Induced myeloid leukemia cell differentiation protein Mcl-1; experiment: Induction of CRBN-mediated Mcl-1 degradation in human HeLa cells assessed as relative abundance at 10 uM measured at 16 hrs by Western blot analysis (reference value: 1); type: cell-based; in short: as §1
[17] = target: T1, Protein cereblon/Induced myeloid leukemia cell differentiation protein Mcl-1; experiment: Induction of CRBN-mediated Mcl-1 degradation in human HeLa cells assessed as relative abundance at 10 uM measured at 20 hrs by Western blot analysis (reference value: 1); type: cell-based; in short: as §1
[18] = target: T1, Protein cereblon/Induced myeloid leukemia cell differentiation protein Mcl-1; experiment: Induction of CRBN-mediated Mcl-1 degradation in human HeLa cells assessed as relative abundance at 10 uM measured at 24 hrs by Western blot analysis (reference value: 1); type: cell-based; in short: as §1
[19] = target: T2, Protein cereblon/Apoptosis regulator Bcl-2; experiment: Induction of CRBN-mediated Bcl-2 degradation in human HeLa cells assessed as relative abundance at 10 uM measured at 2 hrs by Western blot analysis (reference value: 1); type: cell-based; in short: as §1
[20] = target: T2, Protein cereblon/Apoptosis regulator Bcl-2; experiment: Induction of CRBN-mediated Bcl-2 degradation in human HeLa cells assessed as relative abundance at 10 uM measured at 8 hrs by Western blot analysis (reference value: 1); type: cell-based; in short: as §1
[21] = target: T2, Protein cereblon/Apoptosis regulator Bcl-2; experiment: Induction of CRBN-mediated Bcl-2 degradation in human HeLa cells assessed as relative abundance at 10 uM measured at 24 hrs by Western blot analysis (reference value: 1); type: cell-based; in short: as §1
[22] = target: T1, Protein cereblon/Induced myeloid leukemia cell differentiation protein Mcl-1; experiment: Induction of CRBN-mediated Mcl-1 degradation in human HeLa cells at 10 uM measured at 12 hrs by Western blot analysis relative to control; type: cell-based; in short: as §1
[23] = target: T1, Protein cereblon/Induced myeloid leukemia cell differentiation protein Mcl-1; experiment: Induction of CRBN-mediated Mcl-1 degradation in human HeLa cells assessed as Mcl-1 removal activity measured at 12 hrs by Western blot analysis; type: cell-based
Target sequence in this assay (Q07820 whole entry): as the sequence (Q07820 whole entry, the tested form may be a part) above
Target sequence in this assay (Q96SW2 whole entry): as the sequence (Q96SW2 whole entry, looked up) above

[24] = system: HeLa; experiment: Induction of CRBN-mediated tubulin degradation in human HeLa cells at 10 uM incubated for 12 hrs by Western blot analysis; type: cell-based
In short: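 HeLa cells (DMEM, 10% FBS, 37 °C, 5% CO2) treated 12 h with compound (10 µM, or 0–10 µM gradient; time course 0–24 h at 10 µM). Lysis in NP-40 buffer with protease inhibitors, equal protein loaded for SDS-PAGE and immunoblotting. Bands quantified relative to DMSO control. n=3 independent samples.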

[25] = target: T1, Protein cereblon/Induced myeloid leukemia cell differentiation protein Mcl-1; experiment: Induction of CRBN-mediated Mcl-1 degradation in human HeLa cells at 10 uM pretreated with Bcl-2 inhibitor Nap-1 followed by compound addition by Western blot analysis; type: cell-based
[26] = target: T1, Protein cereblon/Induced myeloid leukemia cell differentiation protein Mcl-1; experiment: Induction of CRBN-mediated Mcl-1 degradation in human HeLa cells at 10 uM pretreated with CRBN inhibitor pomalidomide followed by compound addition by Western blot analysis; type: cell-based
[27] = system: NCI-H23; experiment: Cytotoxicity against human H23 cells incubated for 24 hrs by CCK8 assay; type: functional, cell-based
In short: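 H23 cells seeded at 4 × 10^4 per mL in RPMI with 10% FBS, L-glutamine and pen/strep. Treated 24 h at various concentrations or with DMSO vehicle (0.05%). Viability read by CCK8 and normalized against cell-free background and untreated cultures; mean ± s.e.m., n=3.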

[28] = target: T2, Protein cereblon/Apoptosis regulator Bcl-2; experiment: Induction of CRBN-mediated Bcl-2 degradation in human HeLa cells assessed as reduction in Bcl-2 level at 10 uM after 12 hrs by Western blot analysis; type: cell-based

With `O=C(CCCCC(=O)NCCN1C(=O)c2cccc3c(Sc4ccc(Br)cc4)ccc(c23)C1=O)NCCCCCCNc1cccc2c1C(=O)N(C1CCC(=O)NC1=O)C2=O` (stereo not drawn) the Activity [1] was “inactive”, the Activity [2] was “inactive” and the IC50 [3] was 780 nM. The fold change (FC) [4] was 0.1 to 0.2, the fold change (FC) [5] was 0.3 and the fold change (FC) [6] was 0.8 to 1. The Activity [7] was “Dose-dependent effect”, the Activity [8] was under 10% and the fold change (FC) [9] was 1. For the same molecule, the fold change (FC) [10] was 1, the fold change (FC) [11] was 1.1 and the fold change (FC) [12] was 0.1. The fold change (FC) [13] was 1.1, the fold change (FC) [14] was 1.1 and the fold change (FC) [15] was 0.7. It also gave a fold change (FC) [16] of 0.4, a fold change (FC) [17] of 0.8 and a fold change (FC) [18] of 0.9. It also gave a fold change (FC) [19] of 1.1, a fold change (FC) [20] of 1 and a fold change (FC) [21] of 0.9. For the same molecule, the Activity [22] was 80%, the DC50 [23] was 700 nM and the Activity [24] was “inactive”. The Activity [25] was “inactive”, the Activity [26] was “inactive” and the Activity [27] was “Active”. The Activity [28] was “inactive”.
